Screens: PubChem BioAssay, several laboratories
Shown are actives, neighbours in structure and some others; about 4.9% of the full set was active somewhere.
NF-kB expr up = NF-kB expression increase, human neuronal cells; NF-kB reporter expression; active compounds read high; fold change at 12.5 µM; 190,000 compounds, 1.6% hits; AID 1239; in the data active means fold change above about 3.3
STAT3 blocker = STAT3 signaling inhibition; U3A cells, IL-6 STAT3-luciferase reporter, luminescence; host cell line lacks STAT1; inhibition, % at 5.5 µM; 190,000 compounds, 0.89% hits; AID 862;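 active means inhibition above the mean inhibition across all screened compounds plus 3 SD, cut at about 44% in these data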
STAT1 blocker = STAT1 signaling inhibition. NIH 3T3 STAT1-luciferase reporter, IFN-gamma, luminescence. AID 920. inhibition, % at 5.5 µM. 200,000 compounds, 0.35% hits;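 active means inhibition above a set limit, the mean inhibition across all tested compounds plus 3 SD, cut at about 34% in these data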
APP 5'UTR act = APP 5'UTR luciferase reporter activation. SH-SY5Y APP 5'UTR luciferase reporter, luminescence; zero percent = DMSO vehicle wells. activation, % at 2 µM. 190,000 compounds, 1% hits;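 active means activation above a set limit, based on mean plus 3 SD of controls, cut at about 140% in these data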
STAT1 act-1 = increases IFN-gamma driven STAT1 reporter signal; NIH 3T3 STAT1-luciferase reporter, luminescence; 100% = IFN-gamma alone, no compound; activation (% of control), % at 5.5 µM; 200,000 compounds, 2.6% hits; AID 932;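 active means activation above the screen-wide mean activation plus 3 SD, cut at about 130% in these data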
STAT3 act-1 = STAT3 signaling activation; 190,000 compounds, 0.91% hits; activation (% of control), % at 5.6 µM; U3A cells, IL-6 STAT3-luciferase reporter, luminescence; 100% = signal with IL-6 EC80 alone; AID 871;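 active means activation above the screen-wide mean of compound activation plus 3 SD, cut at about 130% in these data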
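Material: STAT1-lacking human U3A cells, STAT3 luciferase reporter | Benchmarks: IL-6-only wells as 100% reference | Probe or stimulus: IL-6 (33 ng/mL) | Timing: Compound 1 h, then IL-6 6 h at 37 °C | Detection: Luminescence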
STAT3 act-2 = confirmation of STAT3 signaling activators. U3A STAT3-luciferase reporter, IL-6 potentiation, luminescence; U3A cells lack STAT1; 100 means same as IL-6 alone. potentiation (% of control), % at 5.7 µM. shares compounds with STAT3 act-1. 1,200 compounds, 64% hits. AID 1267;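 active means percent activation of the STAT3 luciferase reporter above a set limit taken from the earlier primary screen, cut at about 130% in these data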
NFkB act STAT3ct = counter-screen for STAT3 activators: NF-kappaB activation; AID 1309; human cells, NF-kappaB reporter activation; activation (% of control), % at 5.7 µM; 1,200 compounds, 11% hits; shares compounds with STAT3 act-1; in the data active means activation above about 120%;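 further: reporter induced by TNF-alpha stimulation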
STAT1 act-2 = counter-screen for STAT3 activators: STAT1 activation; 1,200 compounds, 13% hits; NIH 3T3 STAT1-luciferase reporter, IFN-gamma, luminescence; activation (% of control), % at 5.7 µM; shares compounds with STAT3 act-1; AID 1318;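 active means activation above the solvent-only control well mean plus 3 SD, set per screening run, cut at about 120% in these data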
Hits are given with their value; – = inactive; · = no result shown.

SMILES | NF-kB expr up | STAT3 blocker | STAT1 blocker | APP 5'UTR act | STAT1 act-1 | STAT3 act-1 | STAT3 act-2 | NFkB act STAT3ct | STAT1 act-2
Cc1c(Cl)ccc2c1NC(=O)[C@]21[C@@H]2C(=O)N(Cc3ccccc3)C(=O)[C@@H]2[C@@H]2CCCN21 | – | – | – | – | – | 141 | – | – | –
CCOC(=O)CN=C/C(C(=O)Nc1nccs1)=C(/C)O | – | – | – | – | – | – | · | · | ·
CCOCCCNC(=O)c1ccc2c(c1)N=C(CC)c1cc(Br)ccc1S2 | – | – | – | – | – | 157 | – | 160 | –
N/C(=N\OC(=O)c1cc(Cl)ccc1Cl)c1cccnc1 | – | – | – | – | – | 163 | 152 | 121 | 135
CCOc1ccc(C=Nc2cccc3ncccc23)cc1 | – | – | – | – | – | 148.9 | 147.8 | – | –
COCCNC(=O)COc1ccc(Br)cc1Cl | – | – | – | – | – | – | · | · | ·
CN1CCN(C(CC(=O)Nc2cccc(O)c2)C(=O)O)CC1 (stereo unspecified) | – | – | – | – | – | – | · | · | ·
COC(=O)c1c(NC(=O)CN2CCN(C(=O)c3ccco3)CC2)c2cc(C)ccc2n1C | – | – | – | – | – | 139 | 141 | – | –
COc1cc(/C=N/n2nnnc2Nc2ccccc2)cc(OC)c1OC | – | – | – | – | – | – | · | · | ·
Cc1ccc(/C=N/Nc2cn[nH]c(=O)n2)o1 | – | – | – | – | – | – | · | · | ·
O=C(CNc1ccc2ccccc2c1)N/N=C/c1cc2ccccc2nc1Cl | – | – | – | – | – | 144 | 138 | – | –
CCOC(=O)c1[nH]c2ccccc2c1NC(=S)Nc1ccccc1 | – | – | – | – | – | 156.6 | 163.0 | – | –
CCC(C)NC(=O)C(=O)NCc1ccccn1 (stereo unspecified) | · | – | – | – | – | – | · | · | ·
COc1cccc(-c2nc(Oc3cccc(C)c3C)c3ccccc3n2)c1O | – | – | – | – | – | 140 | 136 | – | –
O=C1CC(/C=C/c2cccnc2)=Nc2ccccc2N1 | – | – | – | – | – | – | · | · | ·
NNC(=O)c1ccc(CSc2nc3ccccc3s2)cc1 | – | – | – | – | – | – | · | · | ·
CC(Cc1c[nH]c2ccccc12)C(=O)O (stereo unspecified) | – | – | – | – | – | – | · | · | ·
N#CC1=C(N)Oc2c(ccc3ccccc23)C1c1ccsc1 (stereo unspecified) | – | – | – | – | – | 138 | – | – | –
COc1ccc(NS(=O)(=O)c2cccc(-c3n[nH]c(=S)n3Cc3ccccc3)c2)cc1 | – | – | – | – | – | – | · | · | ·
CN1/C(=C\C=Nc2ccc3ccccc3c2)C(C)(C)c2ccccc21 | – | – | – | – | – | 148 | – | – | –
CCSc1nc2sc3c(c2c(=O)[nH]1)CCc1ccccc1-3 | – | – | – | – | – | 144 | 152 | – | –
COc1cc(NC(=O)c2cccs2)c(OC)cc1NC(=O)CCC(=O)Nc1ccc2ncccc2c1 | – | – | – | – | – | – | · | · | ·
O=C1c2cccc3cccc(c23)C(=O)N1CCc1ccccc1 | – | – | – | – | – | 147 | 193 | 125 | 129
CSc1ncccc1C(=O)OCc1ccc(C#N)cc1 | – | – | – | – | – | – | · | · | ·
O=C1OCC2=C1C(c1ccc(F)cc1)c1cc3c(cc1N2)OCO3 (stereo unspecified) | – | – | – | – | – | 136 | – | 153 | –
SMILES | NF-kB expr up | STAT3 blocker | STAT1 blocker | APP 5'UTR act | STAT1 act-1 | STAT3 act-1 | STAT3 act-2 | NFkB act STAT3ct | STAT1 act-2
CSc1ccccc1C(=O)C1CCCN(S(=O)(=O)c2c(C)noc2C)C1 (stereo unspecified) | – | – | – | – | – | – | · | · | ·
CC(=O)Nc1ccccc1NC(=O)c1ccccc1 | – | – | – | – | – | – | · | · | ·
Cc1nn(CC(=O)NCc2cc3ccccc3[nH]2)c(C)c1[N+](=O)[O-] | – | – | – | – | – | 138 | 161 | – | –
Cc1c(NC(=O)C(C)Sc2ncnc3ccccc23)c(=O)n(-c2ccccc2)n1C (stereo unspecified) | – | – | – | – | – | – | · | · | ·
O=C(O)/C=C/c1ccc2ccccc2n1 | – | – | – | – | – | – | · | · | ·
COc1ccc2c(c1)CCc1sc(NC(=O)c3ccco3)nc1-2 | – | – | – | – | – | – | · | · | ·
COc1cc2c(cc1OC)CN(CC(=O)Nc1ccccc1C#N)CC2 | – | – | – | – | – | 159.1 | 138.2 | – | –
COCCNC(=O)CN(C(=O)Cn1nnc2ccccc21)c1cccc(C)c1C | – | – | – | – | – | – | · | · | ·
CCN(CC)S(=O)(=O)c1cccc(-c2nc3n(n2)Cc2ccccc2-3)c1 | – | – | – | – | – | – | · | · | ·
Cc1ccc(NCC(=O)N/N=C/c2cc3ccccc3nc2Cl)cc1 | – | – | – | – | – | 178 | 171 | – | –
CCNS(=O)(=O)c1ccc(CCC(=O)NCc2ccc(C)cc2)cc1 | – | – | – | – | – | – | · | · | ·
CCC(c1nnc(SCc2nc3ccccc3s2)n1Cc1ccccc1)N(C)C (stereo unspecified) | – | – | – | – | – | 152 | 141 | – | –
COc1cccc(-c2nc(N3CC(C)CC(C)C3)c3ccccc3n2)c1O (stereo unspecified) | – | – | – | – | – | 138 | – | – | –
O=C(Nc1nc(-c2ccccc2)cs1)c1cccnc1 | – | – | – | – | – | – | · | · | ·
O=C(c1ccco1)[C@@H]1[C@@H]2C(=O)N(c3ccc(Br)cc3)C(=O)[C@@H]2C2c3ccccc3C=CN21 (stereo partly specified) | · | – | – | – | – | 142 | – | – | –
CCOc1ccccc1CN1CCN(Cc2cc3ccccc3[nH]2)CC1CCO (stereo unspecified) | – | – | – | – | – | 136 | 150 | – | –
COc1ccc(C(=O)CNc2ccc3ccccc3c2)cc1 | – | – | – | – | – | 142 | – | – | –
NC(=O)c1ccsc1NC(=O)c1cccs1 | · | – | – | – | – | – | · | · | ·
CCN(CC)S(=O)(=O)c1ccc(OC)c(NC(=O)CSc2ccccc2)c1 | – | – | – | – | – | – | · | · | ·
Cc1cc(Nc2nc(Cl)c(Cl)cc2Cl)n(-c2ccccc2)n1 | – | – | – | – | – | 143 | – | – | –
COC(=O)C1CCN(C(=O)COC(=O)Cc2c[nH]c3ccccc23)CC1 | – | – | – | – | – | 140 | – | – | –
O=C(CCc1ccc(S(=O)(=O)N2CCOCC2)cc1)OCc1nc2ccccc2s1 | – | – | – | – | – | 141.8 | 146.6 | 121.9 | 135.7
COc1cc2[nH]c(=S)nc(NCc3ccccn3)c2cc1OC | – | – | – | – | – | – | · | · | ·
COC(=O)c1ccc(/C=C/C(=O)c2ccc(OC)c(OC)c2)cc1 | – | – | – | – | – | – | · | · | ·
